Data set [1] has as its system Toxoplasma gondii. In words: Antiparasitic activity against Toxoplasma gondii infected in mouse L929 cells at 0.01 uM after 24 hrs by [3H]uracil incorporation assay relative to control. Type of data set: functional.
Data set [2] is described as follows: Selectivity index, ratio of IC50 for african green monkey (Cercopithecus aethiops) Vero cells to IC50 for Plasmodium falciparum D6. Type of data set: toxicity, cell-based. The conditions noted are these: read-out: Ratio IC50.
The test system of data set [3] is Toxoplasma gondii. In words: Antiparasitic activity against Toxoplasma gondii infected in mouse L929 cells at 10 uM after 48 hrs by [3H]uracil incorporation assay relative to control. Type of data set: functional.
Data set [4] deals with Toxoplasma gondii. In words: Antiparasitic activity against Toxoplasma gondii infected in HFF cells at 1 uM after 24 hrs by [3H]uracil incorporation assay relative to control. Type of data set: functional.
The test system of data set [5] is Toxoplasma gondii. In words: Antiparasitic activity against Toxoplasma gondii infected in HFF cells at 0.01 uM after 48 hrs by [3H]uracil incorporation assay relative to control. Type of data set: functional.
In data set [6] the test system is L929. Description: Toxicity against mouse L929 cells at 1 uM after 24 hrs by MTT assay relative to control. The conditions noted are these: l929, 24 h. Type of data set: cell-based. Summed up: (§1)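 Host-cell toxicity for HFF and L929 cells determined by MTT cell proliferation assay; expressed as percent of control.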
Background: Tetrazolium dyes change colour on reduction, which living cells bring about.

Data set [7] relates to Toxoplasma gondii. Description: Antiparasitic activity against Toxoplasma gondii infected in mouse L929 cells at 1 uM after 24 hrs by [3H]uracil incorporation assay relative to control. Type of data set: functional.
In data set [8] the test system is HFF. Description: Toxicity against HFF cells at 1 uM after 24 hrs by MTT assay relative to control. Type of data set: cell-based. The conditions noted are these: human. Summed up:
as §1

Data set [9] concerns L929. Description: Toxicity against mouse L929 cells at 0.010 uM after 48 hrs by MTT assay relative to control. Type of data set: cell-based. The conditions noted are these: l929, 48 h, 0.01 µM. The method in brief:
as §1

In data set [10] the test system is Plasmodium falciparum. In words: Antimalarial activity against Plasmodium falciparum W2. Type of data set: functional, organism-based.
In data set [11] the test system is HFF. Description: Toxicity against HFF cells at 10 uM after 48 hrs by MTT assay relative to control. Type of data set: cell-based. The conditions noted are these: human. The method in brief: as §1
The test system of data set [12] is L929. Description: Toxicity against mouse L929 cells at 0.010 uM after 24 hrs by MTT assay relative to control. Type of data set: cell-based. The conditions noted are these: l929, 24 h, 0.01 µM. The method in brief:
as §1

Data set [13] has as its system L929. In words: Toxicity against mouse L929 cells at 0.10 uM after 48 hrs by MTT assay relative to control. Type of data set: cell-based. The conditions noted are these: l929, 48 h, 0.1 µM. Summed up:
as §1

The subject of data set [14] is Toxoplasma gondii. Description: Antiparasitic activity against Toxoplasma gondii infected in HFF cells at 1 uM after 48 hrs by [3H]uracil incorporation assay relative to control. Type of data set: functional.
In data set [15] the test system is Toxoplasma gondii. In words: Antiparasitic activity against Toxoplasma gondii infected in mouse L929 cells at 0.01 uM after 48 hrs by [3H]uracil incorporation assay relative to control. Type of data set: functional.
Data set [16] relates to Plasmodium falciparum. Description: Antimalarial activity against Plasmodium falciparum D6. Type of data set: functional, organism-based.
Data set [17] concerns L929. In words: Toxicity against mouse L929 cells at 10 uM after 24 hrs by MTT assay relative to control. Type of data set: cell-based. The conditions noted are these: l929, 24 h. Summed up: as §1
Data set [18] has as its system Toxoplasma gondii. Description: Antiparasitic activity against Toxoplasma gondii infected in mouse L929 cells at 0.1 uM after 24 hrs by [3H]uracil incorporation assay relative to control. Type of data set: functional.
Data set [19] concerns L929. Description: Toxicity against mouse L929 cells at 10 uM after 48 hrs by MTT assay relative to control. Type of data set: cell-based. The conditions noted are these: l929, 48 h. The method in brief:
as §1

Data set [20] concerns Human alphaherpesvirus 1. Description: Antiviral activity against HSV1 infected african green monkey Vero cells assessed as inhibition of viral-induced cytopathic effect. Type of data set: functional. The conditions noted are these: Human alphaherpesvirus 1, Vero; read-out: ED50 (the source's name). The method in brief: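 Simplified plaque reduction assay: serial dilutions of test compounds with herpes simplex type 1 virus in Vero African green monkey kidney cell cultures in 96-well trays.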
(Cytopathic effects are the visible damage that an infection or toxin causes in cultured cells.)

In data set [21] the test system is Toxoplasma gondii. In words: Antiparasitic activity against Toxoplasma gondii infected in mouse L929 cells at 10 uM after 24 hrs by [3H]uracil incorporation assay relative to control. Type of data set: functional.
Data set [22] deals with Toxoplasma gondii. In words: Antiparasitic activity against Toxoplasma gondii infected in HFF cells at 0.1 uM after 24 hrs by [3H]uracil incorporation assay relative to control. Type of data set: functional.
For data set [23], the system named is HFF. In words: Toxicity against HFF cells at 10 uM after 24 hrs by MTT assay relative to control. Type of data set: cell-based. The conditions noted are these: human. The method in brief:
as §1

Data set [24] concerns HFF. Description: Toxicity against HFF cells at 0.010 uM after 24 hrs by MTT assay relative to control. Type of data set: cell-based. The conditions noted are these: human, 0.01 µM. The method in brief: as §1
Data set [25] relates to L929. Description: Toxicity against mouse L929 cells at 0.10 uM after 24 hrs by MTT assay relative to control. The conditions noted are these: l929, 24 h, 0.1 µM. Type of data set: cell-based. The method in brief:
as §1

Data set [26] has as its system Toxoplasma gondii. Description: Antiparasitic activity against Toxoplasma gondii infected in mouse L929 cells at 0.1 uM after 48 hrs by [3H]uracil incorporation assay relative to control. Type of data set: functional.
Data set [27] can be described thus: Selectivity index, ratio of IC50 for african green monkey (Cercopithecus aethiops) Vero cells to IC50 for Plasmodium falciparum W2. Type of data set: toxicity, cell-based. The conditions noted are these: read-out: Ratio IC50.
The test system of data set [28] is L929. In words: Toxicity against mouse L929 cells at 1 uM after 48 hrs by MTT assay relative to control. Type of data set: cell-based. The conditions noted are these: l929, 48 h. The method in brief:
as §1

The subject of data set [29] is Toxoplasma gondii. Description: Antiparasitic activity against Toxoplasma gondii infected in HFF cells at 10 uM after 24 hrs by [3H]uracil incorporation assay relative to control. Type of data set: functional.
Data set [30] has as its system Toxoplasma gondii. In words: Antiparasitic activity against Toxoplasma gondii infected in mouse L929 cells at 1 uM after 48 hrs by [3H]uracil incorporation assay relative to control. Type of data set: functional.
For data set [31], the system named is Vero. In words: Cytotoxicity against african green monkey Vero cells. The conditions noted are these: Chlorocebus sabaeus. Type of data set: cell-based. The method in brief: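 Cytotoxicity taken from the same HSV-1 plaque cultures: concentration causing half-maximal loss of uninfected Vero cells from the monolayer surrounding plaques.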
Data set [32] concerns HFF. In words: Toxicity against HFF cells at 0.10 uM after 24 hrs by MTT assay relative to control. Type of data set: cell-based. The conditions noted are these: human, 0.1 µM. The method in brief: as §1
The subject of data set [33] is HFF. Description: Toxicity against HFF cells at 1 uM after 48 hrs by MTT assay relative to control. Type of data set: cell-based. The conditions noted are these: human. Summed up:
as §1

Data set [34] concerns HFF. In words: Toxicity against HFF cells at 0.10 uM after 48 hrs by MTT assay relative to control. The conditions noted are these: human, 0.1 µM. Type of data set: cell-based. The method in brief:
as §1

In data set [35] the test system is Toxoplasma gondii. In words: Antiparasitic activity against Toxoplasma gondii infected in HFF cells at 10 uM after 48 hrs by [3H]uracil incorporation assay relative to control. Type of data set: functional.
The subject of data set [36] is Toxoplasma gondii. Description: Antiparasitic activity against Toxoplasma gondii infected in HFF cells at 0.01 uM after 24 hrs by [3H]uracil incorporation assay relative to control. Type of data set: functional.
For data set [37], the system named is Toxoplasma gondii. Description: Antiparasitic activity against Toxoplasma gondii infected in HFF cells at 0.1 uM after 48 hrs by [3H]uracil incorporation assay relative to control. Type of data set: functional.
Data set [38] has as its system HFF. Description: Toxicity against HFF cells at 0.010 uM after 48 hrs by MTT assay relative to control. Type of data set: cell-based. The conditions noted are these: human, 0.01 µM. The method in brief:
as §1

Data set [39] relates to Plasmodium falciparum. In words: Antimalarial activity against Plasmodium falciparum W2 at 80 ug/mL. Type of data set: functional, organism-based.
The test system of data set [40] is Plasmodium falciparum. Description: Antimalarial activity against Plasmodium falciparum D6 at 80 ug/mL. Type of data set: functional, organism-based.

In brackets after ≈: the same amount, converted by molar mass.

For orientation: IC50 means the point on the concentration scale where inhibition reaches its midpoint.

Turning to `CC1=C(CC/C(C)=C/CC[C@@]2(C)CC[C@@H]([C@@H](C)C(=O)O)OO2)C(C)(C)CCC1` [MUQUBILIN], the Activity in data set [1] worked out at 33.85%; in [3] it was 100%; in data set [4], 86.18%; in [5] it was 0%; in data set [6], 66.3%; in data set [7], 84.03%. Further, the Activity in data set [8] was determined as 86.15%; in data set [9], 0%; in [11], 84.73%; in [12], 0%; in [13] it was 0%; in [14] it was 87.94%. For the same molecule, the Activity in [15] was determined as 0%; in [17], 93%; in [18] it was 58.35%; in data set [19], 94.9%; in data set [21] it was 87.84%; in [22] it was 84%. Further, the Activity was determined as 85.85% in data set [23]; 0% in data set [24]; 0% in data set [25]; 46.3% in data set [26]; 83.36% in data set [28]; 91.72% in data set [29]. Also, the Activity was found to be 96.77% in [30]; 7.15% in [32]; 85.93% in [33]; 0.94% in [34]; 100% in data set [35]; 3.16% in [36]. For the same molecule, the Activity in [37] is listed as 62.88%; in data set [38] it was 0%. Moreover, the selectivity ratio was greater than 1.6 in data set [2] and greater than 1 in [27]. In addition, the results for the IC50 in [10], in data set [16] and in data set [31] were greater than 4.76 µg/mL, 2.9 µg/mL (≈ 7.39 µM) and 30 µg/mL (≈ 76.4 µM), respectively. The EC50 in data set [20] came to 7.5 µg/mL (≈ 19.1 µM).

With `C=C1CCC[C@H]2[C@](C)(CC[C@]3(C)CC[C@H]([C@@H](C)C(=O)O)OO3)[C@@H](C)CC[C@]12C` [SIGMOSCEPTRELLIN A], the IC50 was determined as 0.42 µg/mL (≈ 1.07 µM) in data set [10] and 0.47 µg/mL (≈ 1.2 µM) in [16].

On to `CC(=O)CCCC(C)(C)C(=O)CC/C(C)=C/CC[C@@]1(C)CC[C@H]([C@H](C)C(=O)O)OO1` [AIKUPIKOXIDE A], for which the EC50 in data set [20] came out at 30 µg/mL (≈ 70.7 µM). In addition, the IC50 in data set [31] was 60 µg/mL (≈ 141 µM); in data set [39] it was “Not Active”; in [40] it was “Not Active”.

Consider `C=C1CCC[C@@H]2[C@@H](CC[C@@]3(C)CC[C@H]([C@H](C)C(=O)O)OO3)[C@H](C)CC[C@@]12C` [SIGMOSCEPTRELLIN B], for which the Activity stood at 0% in data set [1]; 100% in data set [3]; 96.49% in [4]; 37.57% in data set [5]; 60.48% in [6]; 91.88% in [7]. For the same molecule, the Activity is 86.81% in data set [8]; 0% in data set [9]; 94.65% in data set [11]; 0% in [12]; 0% in data set [13]; 100% in [14]. For the same molecule, the Activity in data set [15] is given as 24.15%; in [17] it was 92.96%; in data set [18] it was 18.61%; in data set [19], 91.05%; in data set [21] it was 96.62%; in data set [22], 84.72%. The Activity in [23] is recorded as 87.41%; in [24] it was 0%; in [25], 0%; in data set [26], 35.17%; in data set [28] it was 91.21%; in data set [29], 94.91%. In addition, the Activity worked out at 98.82% in data set [30]; 0% in [32]; 64.37% in [33]; 5.56% in data set [34]; 100% in data set [35]; 0% in data set [36]. Moreover, the Activity in [37] came out at 98.32%; in data set [38], 0%. Also, the selectivity ratio in [2] is greater than 2.7; in data set [27] it was greater than 1. Also, the IC50 in data set [10] was 3.4 µg/mL (≈ 8.98 µM); in data set [16] it was 1.2 µg/mL (≈ 3.17 µM); in data set [31], 2.5 µg/mL (≈ 6.6 µM).

For the origin of these results see ChEMBL document CHEMBL1150818, “Antimalarial, antiviral, and antitoxoplasmosis norsesterterpene peroxide acids from the Red Sea sponge Diacarnus erythraeanus” (J Nat Prod, 2001).
